In brackets after ≈: the same amount, converted by molar mass.
Legend:
[1] = tested on: Mycobacterium tuberculosis; test: Antimycobacterial activity against Mycobacterium tuberculosis H37Rv ATCC 27294 after 28 days by two fold serial dilution method; type: functional; details: H37Rv ATCC 27294, 672 h
Summary of the method: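 M. tuberculosis H37Rv (ATCC 27294) in vitro; MIC taken as the lowest concentration in µg/mL giving 99% growth inhibition. Determined in triplicate at pH 7.4, with standard drugs (INH, R, E, Z, Cfx) run alongside.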

[2] = Selectivity index, ratio of cytotoxicity against HEK293T cells to MIC for Mycobacterium tuberculosis H37Rv ATCC 27294; type: toxicity, cell-based, HEK-293T; details: human, read-out: Selectivity Index
Summary of the method: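 HEK-293T human embryonic kidney cells were exposed to 50 µg/mL and read by MTT as % inhibition. The index relates this cytotoxicity to the MIC against M. tuberculosis H37Rv ATCC 27294, defined as 99% growth inhibition.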

[3] = tested on: Mycobacterium tuberculosis; test: Antimycobacterial activity against Mycobacterium tuberculosis H37Rv ATCC 27294 after 7 days by Alamar blue assay; type: functional; details: H37Rv ATCC 27294, 168 h
[4] = Selectivity index, ratio of CC50 for African green monkey Vero cells to IC90 for Mycobacterium tuberculosis H37Rv ATCC 27294; type: toxicity, cell-based; details: read-out: Selectivity Index
[5] = tested on: Staphylococcus aureus; test: Antibacterial activity against Staphylococcus aureus NRS70 after 16 to 20 hrs by two-fold serial dilution method; type: functional

| Structure (SMILES) | MIC99 [1] | selectivity ratio [2] | other results |
| --- | --- | --- | --- |
| COc1cc(-n2c(/C=C/c3ccccc3)nc3ccccc3c2=O)cc(OC)c1OC | 0.78 µg/mL (≈ 1.88 µM) | > 64 | – |
| CSc1ccc(/C=C/c2nc3ccccc3c(=O)n2-c2ccccc2)cc1 | 3.12 µg/mL (≈ 8.44 µM) | < 16 | – |
| COc1ccc(-n2c(/C=C/c3ccco3)nc3ccccc3c2=O)cc1 | 6.25 µg/mL (≈ 18.1 µM) | < 8 | – |
| COc1cc(-n2c(/C=C/c3cccs3)nc3ccccc3c2=O)cc(OC)c1OC | 6.25 µg/mL (≈ 14.9 µM) | < 8 | – |
| Cc1ccc(-n2c(/C=C/c3ccccc3)nc3ccccc3c2=O)cc1 | > 25 µg/mL | – | – |
| CSc1ccc(-n2c(/C=C/c3ccc(N(C)C)cc3)nc3ccccc3c2=O)cc1 | 12.5 µg/mL (≈ 30.2 µM) | – | – |
| O=c1c2ccccc2nc(/C=C/c2ccc(Cl)cc2)n1-c1ccc(F)cc1 | 12.5 µg/mL (≈ 33.2 µM) | – | – |
| O=c1c2ccccc2nc(/C=C/c2ccc(F)cc2)n1-c1ccc(Cl)cc1 | 6.25 µg/mL (≈ 16.6 µM) | > 8 | – |
| CSc1ccc(-n2c(/C=C/c3ccccc3)nc3ccccc3c2=O)cc1 | 0.78 µg/mL (≈ 2.11 µM) | > 64 | – |
| COc1cc(/C=C/c2nc3ccccc3c(=O)n2-c2ccccc2)cc(OC)c1OC | 0.78 µg/mL (≈ 1.88 µM) | > 64 | – |
| O=c1c2ccccc2nc(/C=C/c2ccc(F)cc2)n1-c1ccccc1 | 25 µg/mL (≈ 73 µM) | – | – |
| Cc1ccc(-n2c(/C=C/c3ccc(Cl)cc3)nc3ccccc3c2=O)cc1 | 25 µg/mL (≈ 67.1 µM) | – | – |
| O=c1c2ccccc2nc(/C=C/c2ccc(F)cc2)n1-c1ccc(F)cc1 | > 25 µg/mL | – | – |
| COc1ccc(/C=C/c2nc3ccccc3c(=O)n2-c2ccc(OC)cc2)cc1 | 1.56 µg/mL (≈ 4.06 µM) | > 32 | – |
| O=c1c2ccccc2nc(/C=C/c2ccc(F)cc2)n1-c1ccc(Br)cc1 | 6.25 µg/mL (≈ 14.8 µM) | – | – |
| O=c1c2ccccc2nc(/C=C/c2ccccc2)n1-c1ccc(F)cc1 | 25 µg/mL (≈ 73 µM) | – | – |
| Cc1ccc(-n2c(/C=C/c3ccc(F)cc3)nc3ccccc3c2=O)cc1 | > 25 µg/mL | – | – |
| O=c1c2ccccc2nc(/C=C/c2ccccc2)n1-c1ccc(Br)cc1 | 6.25 µg/mL (≈ 15.5 µM) | > 8 | – |
| CSc1ccc(-n2c(/C=C/c3ccco3)nc3ccccc3c2=O)cc1 | 6.25 µg/mL (≈ 17.3 µM) | > 8 | – |
| NC(=O)c1cnccn1 [PYRAZINAMIDE] | 6.25 µg/mL (≈ 50.8 µM) | – | – |
| COc1cc(-n2c(/C=C/c3ccc(Cl)cc3)nc3ccccc3c2=O)cc(OC)c1OC | 3.12 µg/mL (≈ 6.96 µM) | > 16 | – |
| COc1ccc(/C=C/c2nc3ccccc3c(=O)n2-c2ccccc2)cc1 | 12.5 µg/mL (≈ 35.3 µM) | – | – |
| O=c1c2ccccc2nc(/C=C/c2cccs2)n1-c1ccccc1 | 3.12 µg/mL (≈ 9.46 µM) | < 16 | – |
| CC[C@@H](CO)NCCN[C@@H](CC)CO [ETHAMBUTOL] | 1.56 µg/mL (≈ 7.64 µM) | – | – |
| CSc1ccc(-n2c(/C=C/c3ccc(OC(C)=O)cc3)nc3ccccc3c2=O)cc1 | 6.25 µg/mL (≈ 14.6 µM) | – | – |
| COc1cc(-n2c(/C=C/c3ccc(SC)cc3)nc3ccccc3c2=O)cc(OC)c1OC | 0.4 µg/mL (≈ 0.869 µM) | > 125 | – |
| COc1ccc(-n2c(/C=C/c3ccc(Cl)cc3)nc3ccccc3c2=O)cc1 | 3.12 µg/mL (≈ 8.04 µM) | < 16 | – |

| Structure (SMILES) | MIC99 [1] | selectivity ratio [2] | other results |
| --- | --- | --- | --- |
| CSc1ccc(-n2c(/C=C/c3ccc(Cl)cc3)nc3ccccc3c2=O)cc1 | 12.5 µg/mL (≈ 30.9 µM) | – | – |
| COc1ccc(/C=C/c2nc3ccccc3c(=O)n2-c2cc(OC)c(OC)c(OC)c2)cc1 | 12.5 µg/mL (≈ 28.1 µM) | – | – |
| O=c1c2ccccc2nc(/C=C/c2ccccc2)n1-c1ccccc1 | 3.12 µg/mL (≈ 9.63 µM) | > 16 | – |
| O=c1c2ccccc2nc(/C=C/c2ccco2)n1-c1ccccc1 | 12.5 µg/mL (≈ 39.8 µM) | – | – |
| CSc1ccc(-n2c(/C=C/c3cccs3)nc3ccccc3c2=O)cc1 | 6.25 µg/mL (≈ 16.6 µM) | > 8 | – |
| O=c1c2ccccc2nc(/C=C/c2ccc([N+](=O)[O-])o2)n1CCCO | – | – | IC90 [3]: < 0.1 µg/mL; selectivity ratio [4]: > 150 |
| CO[C@H]1/C=C/O[C@@]2(C)Oc3c(C)c(O)c4c(O)c(c(/C=N/N5CCN(C)CC5)c(O)c4c3C2=O)NC(=O)/C(C)=C\C=C\[C@H](C)[C@H](O)[C@@H](C)[C@@H](O)[C@@H](C)[C@H](OC(C)=O)[C@@H]1C [RIFAMPIN] | 0.197 µg/mL (≈ 0.239 µM) | – | – |
| N#Cc1ccc(/C=C/c2nc3ccccc3c(=O)n2-c2cccc(C(=O)O)c2)cc1 | – | – | MIC [5]: 2 µg/mL (≈ 5.08 µM) |
| O=c1c2ccccc2nc(/C=C/c2ccc([N+](=O)[O-])o2)n1-c1cccc(O)c1 | – | – | IC90 [3]: 1.02 µg/mL (≈ 2.72 µM); selectivity ratio [4]: > 14.7 |
| COc1ccc(-n2c(/C=C/c3cccs3)nc3ccccc3c2=O)cc1 | 1.56 µg/mL (≈ 4.33 µM) | > 32 | – |
| COc1cc(/C=C/c2nc3ccccc3c(=O)n2-c2ccc(SC)cc2)cc(OC)c1OC | > 25 µg/mL | – | – |
| COc1ccc(/C=C/c2nc3ccccc3c(=O)n2-c2ccc(C)cc2)cc1 | 12.5 µg/mL (≈ 33.9 µM) | – | – |
| O=c1c2ccccc2nc(/C=C/c2c(O)cccc2O)n1-c1ccccc1 | 6.25 µg/mL (≈ 17.5 µM) | > 8 | – |
| COc1ccc(-n2c(/C=C/c3ccccc3)nc3ccccc3c2=O)cc1 | 1.56 µg/mL (≈ 4.4 µM) | > 32 | – |
| Cc1ccc(/C=C/c2nc3ccccc3c(=O)n2-c2ccc(C)cc2)cc1 | 3.12 µg/mL (≈ 8.87 µM) | > 16 | – |
| O=c1c2ccccc2nc(/C=C/c2ccc(Cl)cc2)n1-c1ccccc1 | 12.5 µg/mL (≈ 34.8 µM) | – | – |
| O=c1c2ccccc2nc(/C=C/c2ccc(Cl)cc2)n1-c1ccc(Cl)cc1 | > 25 µg/mL | – | – |
| Cc1ccc(/C=C/c2nc3ccccc3c(=O)n2-c2ccc(F)cc2)cc1 | 6.25 µg/mL (≈ 17.5 µM) | > 8 | – |
| NNC(=O)c1ccncc1 [ISONIAZID] | 0.098 µg/mL (≈ 0.715 µM) | – | – |
| O=c1c2ccccc2nc(/C=C/c2ccccc2)n1-c1ccc(Cl)cc1 | 12.5 µg/mL (≈ 34.8 µM) | – | – |
| COc1cc(-n2c(/C=C/c3ccco3)nc3ccccc3c2=O)cc(OC)c1OC | 3.12 µg/mL (≈ 7.73 µM) | > 16 | – |
| O=c1c2ccccc2nc(/C=C/c2ccc(Cl)cc2)n1-c1ccc(Cc2ccccc2)cc1 | 3.12 µg/mL (≈ 6.96 µM) | – | – |
| CSc1ccc(-n2c(/C=C/c3ccc(F)cc3)nc3ccccc3c2=O)cc1 | 12.5 µg/mL (≈ 32.2 µM) | – | – |
| O=c1c2ccccc2nc(/C=C/c2ccc(OCc3ccccc3)cc2)n1-c1ccccc1 | 12.5 µg/mL (≈ 29 µM) | – | – |
| COc1ccc(/C=C/c2nc3ccccc3c(=O)n2-c2ccc(SC)cc2)cc1 | > 25 µg/mL | – | – |
| COc1cc(-n2c(/C=C/c3ccc(F)cc3)nc3ccccc3c2=O)cc(OC)c1OC | 6.25 µg/mL (≈ 14.5 µM) | > 8 | – |

— ChEMBL document CHEMBL3804827, “Synthesis, biological evaluation and structure-activity relationship of 2-styrylquinazolones as anti-tubercular agents” (Bioorg Med Chem Lett, 2016)
